# Laboratory results taken from ChEMBL document CHEMBL1158182, “Antifungal activity of chalcones: a mechanistic study using various yeast strains” (Eur J Med Chem, 2008).
# The source made the active and inactive calls. No cut-off for these calls is given here.
# Experiments:
# [1] = tested on: Ogataea angusta; assay: Antifungal activity against Hansenula polymorpha CD3 with ade1 leu2 cds3 genotype by agar dilution method; format: functional
# How it was run: (§1)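 H. polymorpha strains were tested by agar dilution on rich YPD agar at 37 °C. Compound stocks in 96% EtOH were mixed into the medium to give […]. Cells were suspended in water, serially diluted to 10^9, 10^7, 10^5 and 10^3 cells/ml, and applied to the agar with a metal replicator. MIC was read from growth.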
# [2] = tested on: Saccharomyces cerevisiae; assay: Antifungal activity against haploid Saccharomyces cerevisiae Sigma 1278b by agar dilution method; format: functional
# How it was run: (§2)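 S. cerevisiae and K. lactis strains were tested by agar dilution on rich YPD agar at 30 °C. Compound stocks in 96% EtOH were added to the medium to give […]. Cells were suspended in water, serially diluted to 10^9–10^3 cells/ml, and plated with a metal replicator. MIC was read from growth.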
# [3] = tested on: Ogataea angusta; assay: Antifungal activity against Hansenula polymorpha 2b with arg1 ade1 leu2 genotype by agar dilution method; format: functional; how it was run: as §1
# [4] = tested on: Ogataea angusta; assay: Antifungal activity against Hansenula polymorpha CD1 with ade1 leu2 cds1 genotype by agar dilution method; format: functional; how it was run: as §1
# [5] = tested on: Ogataea angusta; assay: Antifungal activity against Hansenula polymorpha M2 with met2 genotype by agar dilution method; format: functional; how it was run: as §1
# [6] = tested on: Ogataea angusta; assay: Antifungal activity against Hansenula polymorpha 2a with arg1 leu2 ura3 cys1 genotype by agar dilution method; format: functional; how it was run: as §1
# [7] = tested on: Saccharomyces cerevisiae; assay: Antifungal activity against haploid Saccharomyces cerevisiae YSH1171 by agar dilution method; format: functional; how it was run: as §2
# [8] = tested on: Ogataea angusta; assay: Antifungal activity against Hansenula polymorpha WT1 with ade1 ura3 genotype by agar dilution method; format: functional; how it was run: as §1
# [9] = tested on: Kluyveromyces lactis; assay: Antifungal activity against Kluyveromyces lactis 2-18B with MATalpha metA1 ura3 leu2 genotype by agar dilution method; format: functional; how it was run: as §2
# [10] = tested on: Ogataea angusta; assay: Antifungal activity against Hansenula polymorpha CD2 with ade1 leu2 cds2 genotype by agar dilution method; format: functional; how it was run: as §1
# [11] = tested on: Saccharomyces cerevisiae; assay: Antifungal activity against diploid Saccharomyces cerevisiae 1a by agar dilution method; format: functional; how it was run: as §2
# [12] = tested on: Ogataea angusta; assay: Antifungal activity against Hansenula polymorpha WA1 with ade1 leu2 gsh1 genotype by agar dilution method; format: functional
# How it was run: (§3)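 MICs by agar dilution on rich YPD medium. Compounds were added from 96% EtOH stocks to give final agar concentrations of 20 to 50 (units as printed in the source). Cells were suspended in water, serially diluted to 10^9, 10^7, 10^5 and 10^3 cells/ml, and spotted onto agar with a metal replicator. Incubation was at 37 °C for H. polymorpha and 30 °C for S. cerevisiae.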
# [13] = tested on: Saccharomyces cerevisiae; assay: Antifungal activity against haploid Saccharomyces cerevisiae YSH1170 by agar dilution method; format: functional; how it was run: as §2
# [14] = tested on: Ogataea angusta; assay: Antifungal activity against Hansenula polymorpha M4 with met4 genotype by agar dilution method; format: functional; how it was run: as §1
# [15] = tested on: Saccharomyces cerevisiae; assay: Antifungal activity against haploid Saccharomyces cerevisiae 2180 by agar dilution method; format: functional; how it was run: as §2
# [16] = tested on: Ogataea angusta; assay: Antifungal activity against Hansenula polymorpha AS1 with arg1 gsh2delta genotype by agar dilution method; format: functional; how it was run: as §1
# [17] = tested on: Saccharomyces cerevisiae; assay: Antifungal activity against diploid Saccharomyces cerevisiae PV-2 by agar dilution method; format: functional; how it was run: as §3
# [18] = tested on: Saccharomyces cerevisiae; assay: Antifungal activity against haploid Saccharomyces cerevisiae 1S by agar dilution method; format: functional; how it was run: as §2
# [19] = tested on: Saccharomyces cerevisiae; assay: Antifungal activity against diploid Saccharomyces cerevisiae 29a by agar dilution method; format: functional; how it was run: as §2
# [20] = tested on: Ogataea angusta; assay: Antifungal activity against Hansenula polymorpha CRD2 with leu2 CDR2 genotype by agar dilution method; format: functional; how it was run: as §1
# [21] = tested on: Saccharomyces cerevisiae; assay: Antifungal activity against haploid Saccharomyces cerevisiae 1169 by agar dilution method; format: functional; how it was run: as §2
# [22] = tested on: Saccharomyces cerevisiae; assay: Antifungal activity against diploid Saccharomyces cerevisiae PV-3 by agar dilution method; format: functional; how it was run: as §3
# [23] = tested on: Ogataea angusta; assay: Antifungal activity against Hansenula polymorpha R3 with rgh3 genotype by agar dilution method; format: functional; how it was run: as §1
# [24] = tested on: Kluyveromyces lactis; assay: Antifungal activity against Kluyveromyces lactis 2-19B with MATalpha ura lys arg genotype by agar dilution method; format: functional; how it was run: as §2
# [25] = tested on: Saccharomyces cerevisiae; assay: Antifungal activity against haploid Saccharomyces cerevisiae FY4 by agar dilution method; format: functional; how it was run: as §2
# [26] = tested on: Ogataea angusta; assay: Antifungal activity against Hansenula polymorpha MC1 with met2 cys1 genotype by agar dilution method; format: functional; how it was run: as §1
# [27] = tested on: Ogataea angusta; assay: Antifungal activity against Hansenula polymorpha D22 with arg1/arg1 ade1/ADE1 leu2/leu2 URA3/ura3 CYS1/cys1 genotype by agar dilution method; format: functional; how it was run: as §1
# [28] = tested on: Ogataea angusta; assay: Antifungal activity against Hansenula polymorpha WT2 with ade1 met6 genotype by agar dilution method; format: functional; how it was run: as §1
# [29] = tested on: Kluyveromyces lactis; assay: Antifungal activity against Kluyveromyces lactis 1-6A with MATalpha uraA lys arg genotype by agar dilution method; format: functional; how it was run: as §2
# [30] = tested on: Saccharomyces cerevisiae; assay: Antifungal activity against haploid Saccharomyces cerevisiae 10560-6B by agar dilution method; format: functional; how it was run: as §2
# [31] = tested on: Ogataea angusta; assay: Antifungal activity against Hansenula polymorpha AU05 with ade3 ura3 genotype by agar dilution method; format: functional; how it was run: as §1
# [32] = tested on: Ogataea angusta; assay: Antifungal activity against Hansenula polymorpha 2a with cys1 genotype with cellular density of 10^3 cells/ml at >40 uM by agar dilution method; format: functional, organism-based
# [33] = tested on: Ogataea angusta; assay: Antifungal activity against Hansenula polymorpha AS2 with gsh2 genotype with cellular density of 10^9 cells/ml at 40 uM by agar dilution method; format: functional, organism-based
# [34] = tested on: Ogataea angusta; assay: Antifungal activity against Hansenula polymorpha AS2 with gsh2 genotype with cellular density of 10^3 cells/ml at >40 uM by agar dilution method; format: functional, organism-based
# [35] = tested on: Ogataea angusta; assay: Antifungal activity against Hansenula polymorpha AS1 with gsh1 genotype with cellular density of 10^9 cells/ml at 40 uM by agar dilution method; format: functional, organism-based
# [36] = tested on: Ogataea angusta; assay: Antifungal activity against Hansenula polymorpha AS1 with gsh1 genotype at 20 to 30 uM after 1 day by agar dilution method; format: functional, organism-based
# [37] = tested on: Ogataea angusta; assay: Antifungal activity against Hansenula polymorpha CTA1 with leu2 cat1 genotype by agar dilution method; format: functional; how it was run: as §3
# [38] = tested on: Ogataea angusta; assay: Antifungal activity against Hansenula polymorpha AS2 with gsh2 genotype at 20 to 30 uM after 1 day by agar dilution method; format: functional, organism-based
# [39] = tested on: Ogataea angusta; assay: Antifungal activity against Hansenula polymorpha WT1 at 20 to 30 uM after 1 day by agar dilution method; format: functional, organism-based
# [40] = tested on: Ogataea angusta; assay: Antifungal activity against Hansenula polymorpha AS1 with gsh1 genotype with cellular density of 10^3 cells/ml at >40 uM by agar dilution method; format: functional, organism-based
# [41] = tested on: Ogataea angusta; assay: Antifungal activity against Hansenula polymorpha 2a with cys1 genotype at 20 to 30 uM after 1 day by agar dilution method; format: functional, organism-based
# [42] = tested on: Ogataea angusta; assay: Antifungal activity against Hansenula polymorpha WT1 with cellular density of 10^9 cells/ml at 40 uM by agar dilution method; format: functional, organism-based
# [43] = tested on: Ogataea angusta; assay: Antifungal activity against Hansenula polymorpha WT1 with cellular density of 10^3 cells/ml at >40 uM by agar dilution method; format: functional, organism-based
# [44] = tested on: Ogataea angusta; assay: Antifungal activity against Hansenula polymorpha 2a with cys1 genotype with cellular density of 10^9 cells/ml at 40 uM by agar dilution method; format: functional, organism-based
# [45] = Stability of compound in liquid YPD media after 48 hrs by UV spectrophotometry; format: physicochemical
# How it was run: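 Compound from a 96% EtOH stock was added to liquid YPD to […]. The medium was inoculated with 10^5 cells/ml of H. polymorpha WT1 and incubated at 37 °C. Samples were taken at 24 and 48 h and centrifuged, and compound in the supernatant was measured by absorbance at 308 nm. Controls had no cells. Assays were run in triplicate.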
smiles,measurement,setting,value
O=C(/C=C/c1ccc(O)cc1)c1ccc(Cl)cc1,MIC,[1],> 40 µg/mL
same,MIC,[2],> 40 µg/mL
same,MIC,[3],> 40 µg/mL
same,MIC,[4],> 40 µg/mL
same,MIC,[5],> 40 µg/mL
same,MIC,[6],35 µg/mL
same,MIC,[7],> 40 µg/mL
same,MIC,[8],> 40 µg/mL
same,MIC,[9],35 µg/mL
same,MIC,[10],> 40 µg/mL
same,MIC,[11],35 µg/mL
same,MIC,[12],30 µg/mL
same,MIC,[13],> 40 µg/mL
same,MIC,[14],> 40 µg/mL
same,MIC,[15],> 40 µg/mL
same,MIC,[16],30 µg/mL
same,MIC,[17],35 µg/mL
same,MIC,[18],> 40 µg/mL
same,MIC,[19],> 40 µg/mL
same,MIC,[20],40 µg/mL
same,MIC,[21],> 40 µg/mL
same,MIC,[22],35 µg/mL
same,MIC,[23],40 µg/mL
same,MIC,[24],35 µg/mL
same,MIC,[25],> 40 µg/mL
same,MIC,[26],30 µg/mL
same,MIC,[27],> 40 µg/mL
same,MIC,[28],> 40 µg/mL
same,MIC,[29],> 40 µg/mL
same,MIC,[30],> 40 µg/mL
same,MIC,[31],> 40 µg/mL
O=C(/C=C/c1ccccc1)c1ccccc1 [CHALCONE],MIC,[1],30 µg/mL
same,MIC,[2],> 40 µg/mL
same,MIC,[3],30 µg/mL
same,Activity,[32],Active
same,MIC,[4],30 µg/mL
same,MIC,[5],30 µg/mL
same,Activity,[33],inactive
same,MIC,[6],25 µg/mL
same,MIC,[7],> 40 µg/mL
same,MIC,[8],30 µg/mL
same,MIC,[9],< 20 µg/mL
same,Activity,[34],Active
same,MIC,[10],30 µg/mL
same,Activity,[35],inactive
same,MIC,[11],> 40 µg/mL
same,Activity,[36],Active
same,MIC,[13],> 40 µg/mL
same,MIC,[14],< 20 µg/mL
same,MIC,[37],30 µg/mL
same,MIC,[15],> 40 µg/mL
same,Activity,[38],Active
same,Activity,[39],Active
same,Activity,[40],Active
same,MIC,[16],20 µg/mL
same,MIC,[18],> 40 µg/mL
same,MIC,[19],> 40 µg/mL
same,Activity,[41],Active
same,Activity,[42],inactive
same,MIC,[20],> 40 µg/mL
same,MIC,[21],> 40 µg/mL
same,Activity,[43],Active
same,Activity,[44],inactive
same,MIC,[23],> 40 µg/mL
same,MIC,[24],25 µg/mL
same,MIC,[25],> 40 µg/mL
same,Activity,[45],7.1 µg/mL
same,MIC,[26],20 µg/mL
same,MIC,[27],30 µg/mL
same,MIC,[28],30 µg/mL
same,MIC,[29],< 20 µg/mL
same,MIC,[30],> 40 µg/mL
same,MIC,[31],< 20 µg/mL
O=C(/C=C/c1ccccc1)c1ccc(Cl)cc1,MIC,[1],> 40 µg/mL
same,MIC,[2],> 40 µg/mL
same,MIC,[3],> 40 µg/mL
same,MIC,[4],> 40 µg/mL
same,MIC,[5],> 40 µg/mL
same,MIC,[6],> 40 µg/mL
same,MIC,[7],> 40 µg/mL
same,MIC,[8],> 40 µg/mL
same,MIC,[9],> 40 µg/mL
same,MIC,[10],> 40 µg/mL
same,MIC,[11],> 40 µg/mL
same,MIC,[13],> 40 µg/mL
same,MIC,[14],> 40 µg/mL
same,MIC,[15],> 40 µg/mL
same,MIC,[16],> 40 µg/mL
same,MIC,[18],> 40 µg/mL
same,MIC,[19],> 40 µg/mL
same,MIC,[20],> 40 µg/mL
same,MIC,[21],> 40 µg/mL
same,MIC,[23],> 40 µg/mL
same,MIC,[24],> 40 µg/mL
same,MIC,[25],> 40 µg/mL
same,MIC,[26],> 40 µg/mL
same,MIC,[27],> 40 µg/mL
same,MIC,[28],> 40 µg/mL
same,MIC,[29],> 40 µg/mL
same,MIC,[30],> 40 µg/mL
same,MIC,[31],> 40 µg/mL
